In ChEMBL document CHEMBL1799921, “3-(1,3,4-Thiadiazole-2-yl)quinoline derivatives: synthesis, characterization and anti-microbial activity” (Eur J Med Chem, 2011):
≈ marks a conversion by molar mass, not a printed value.

Experiments:
[1] = tested on: Staphylococcus aureus; experiment: Antibacterial activity against Staphylococcus aureus measured at MIC after 18 hrs by halo zone test; assay type: functional
Procedure, shortened: (§1)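 Disk diffusion. Strains subcultured 18 h at 37 °C in BHI, then suspended in saline by McFarland to about 10⁵ CFU/mL. Suspension mixed 1:1 with antibiotic agar at 40 °C and plated. 6.0 mm paper disks loaded with dilutions from a DMSO stock (1 mg per 100 of DMSO). Incubated 18 h at 36 °C. Inhibition zone (mm) measured at the MIC. Amoxicillin and DMSO disks as controls.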

[2] = tested on: Streptococcus pyogenes; experiment: Antibacterial activity against Streptococcus pyogenes measured at MIC after 18 hrs by halo zone test; assay type: functional; procedure, shortened: as §1
[3] = tested on: Salmonella typhimurium; experiment: Antibacterial activity against Salmonella Typhimurium measured at MIC after 18 hrs by halo zone test; assay type: functional, Salmonella enterica subsp. enterica serovar Typhimurium; procedure, shortened: as §1
[4] = tested on: Escherichia coli; experiment: Antibacterial activity against Escherichia coli measured at MIC after 18 hrs by halo zone test; assay type: functional; procedure, shortened: as §1
[5] = tested on: Staphylococcus aureus; experiment: Antibacterial activity against Staphylococcus aureus after 18 hrs by macro-dilution test; assay type: functional
Procedure, shortened: (§2)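 Tube macro-dilution. Compounds in DMSO serially diluted to final […]. 24 h old inoculum added to each tube. Standard inoculum […]. Incubated 18 h at 37 °C. MIC is the lowest concentration with no visible growth, read visually. DMSO negative and amoxicillin positive controls.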

[6] = tested on: Streptococcus pyogenes; experiment: Antibacterial activity against Streptococcus pyogenes after 18 hrs by macro-dilution test; assay type: functional; procedure, shortened: as §2
[7] = tested on: Salmonella typhimurium; experiment: Antibacterial activity against Salmonella Typhimurium after 18 hrs by macro-dilution test; assay type: functional, Salmonella enterica subsp. enterica serovar Typhimurium; details: Salmonella enterica; procedure, shortened: as §2
[8] = tested on: Escherichia coli; experiment: Antibacterial activity against Escherichia coli after 18 hrs by macro-dilution test; assay type: functional; procedure, shortened: as §2

Row | SMILES | inhibition zone (IZ) [1] [mm] | inhibition zone (IZ) [2] [mm] | inhibition zone (IZ) [3] [mm] | inhibition zone (IZ) [4] [mm] | MIC [5] [µg/mL] | MIC [6] [µg/mL] | MIC [7] [µg/mL] | MIC [8] [µg/mL]
1 | CC(=O)N(C1=NN(C(C)=O)C(c2cc3cccc(Cl)c3nc2Cl)S1)c1cc(F)ccc1F (stereo not drawn) | 12.99 | 13.92 | 17.59 | 16.45 | 64 (≈ 129 µM) | 64 (≈ 129 µM) | 64 (≈ 129 µM) | 64 (≈ 129 µM)
2 | CC(=O)N(C1=NN(C(C)=O)C(c2cc3cccc(Cl)c3nc2Cl)S1)c1ccc(C)cc1 (stereo not drawn) | 15.67 | 17.09 | 16.88 | 18.11 | 64 (≈ 135 µM) | 64 (≈ 135 µM) | 64 (≈ 135 µM) | 64 (≈ 135 µM)
3 | CC(=O)NC1=NN(C(C)=O)C(c2cc3ccccc3nc2Cl)S1 (stereo not drawn) | 15.67 | 16.97 | 13.42 | 17.76 | 64 (≈ 183 µM) | 64 (≈ 183 µM) | 64 (≈ 183 µM) | 64 (≈ 183 µM)
4 | NC(=S)N/N=C/c1cc2cccc(Cl)c2nc1Cl | 21.13 | 19.58 | 16.66 | 15.8 | 64 (≈ 214 µM) | 64 (≈ 214 µM) | 128 (≈ 428 µM) | 128 (≈ 428 µM)
5 | S=C(N/N=C/c1cc2cccc(Cl)c2nc1Cl)NC1CCCC1 | 17.68 | 13.15 | 15.17 | 17.18 | 128 (≈ 348 µM) | 256 (≈ 697 µM) | 128 (≈ 348 µM) | 256 (≈ 697 µM)
6 | S=C(N/N=C/c1cc2cccc(Cl)c2nc1Cl)NC1CCCCC1 | 17.23 | 13.73 | 15.72 | 15.23 | 64 (≈ 168 µM) | 128 (≈ 336 µM) | 256 (≈ 671 µM) | 256 (≈ 671 µM)
7 | Cc1ccccc1NC(=S)N/N=C/c1cc2cccc(Cl)c2nc1Cl | 18.9 | 10.26 | 10.53 | 13.47 | 32 (≈ 82.2 µM) | 64 (≈ 164 µM) | 32 (≈ 82.2 µM) | 64 (≈ 164 µM)
8 | Fc1ccc(F)c(NC(=S)N/N=C/c2cc3cccc(Cl)c3nc2Cl)c1 | 12.15 | 15.92 | 14.92 | 13.75 | 64 (≈ 156 µM) | 32 (≈ 77.8 µM) | 64 (≈ 156 µM) | 64 (≈ 156 µM)
9 | Cc1ccc(NC(=S)N/N=C/c2cc3cccc(Cl)c3nc2Cl)cc1 | 15.01 | 15.76 | 17.55 | 15.88 | 64 (≈ 164 µM) | 32 (≈ 82.2 µM) | 32 (≈ 82.2 µM) | 64 (≈ 164 µM)
10 | O=[N+]([O-])c1ccc(NC(=S)N/N=C/c2cc3cccc(Cl)c3nc2Cl)cc1 | 19.7 | 15.26 | 15.99 |  | 32 (≈ 76.1 µM) | 64 (≈ 152 µM) | 64 (≈ 152 µM) | 256 (≈ 609 µM)
11 | NC(=S)N/N=C/c1cc2ccccc2nc1Cl | 11.67 | 16.97 | 12.42 | 17.76 | 128 (≈ 483 µM) | 64 (≈ 242 µM) | 128 (≈ 483 µM) | 256 (≈ 967 µM)
12 | S=C(N/N=C/c1cc2ccccc2nc1Cl)NC1CCCC1 | 19.52 | 21.07 | 22.58 | 21.12 | 64 (≈ 192 µM) | 128 (≈ 385 µM) | 128 (≈ 385 µM) | 128 (≈ 385 µM)
13 | S=C(N/N=C/c1cc2ccccc2nc1Cl)NC1CCCCC1 | 12.37 | 12.38 | 15.93 | 17.68 | 256 (≈ 738 µM) | 256 (≈ 738 µM) | 128 (≈ 369 µM) | 128 (≈ 369 µM)
14 | S=C(N/N=C/c1cc2ccccc2nc1Cl)NC1CCCCCCC1 | 9.9 | 13.67 | 19.73 | 13.23 | 256 (≈ 683 µM) | 128 (≈ 341 µM) | 128 (≈ 341 µM) | 256 (≈ 683 µM)
15 | Cc1ccccc1NC(=S)N/N=C/c1cc2ccccc2nc1Cl |  | 16.48 | 14.73 | 18.84 | 256 (≈ 721 µM) | 64 (≈ 180 µM) | 64 (≈ 180 µM) | 32 (≈ 90.2 µM)
